Measured values of several laboratories.
Target: Serine/threonine-protein kinase Sgk2 (SGK2, Homo sapiens, UniProt Q9HBY8)
Sequence (Q9HBY8 1-367, as in one of the studies): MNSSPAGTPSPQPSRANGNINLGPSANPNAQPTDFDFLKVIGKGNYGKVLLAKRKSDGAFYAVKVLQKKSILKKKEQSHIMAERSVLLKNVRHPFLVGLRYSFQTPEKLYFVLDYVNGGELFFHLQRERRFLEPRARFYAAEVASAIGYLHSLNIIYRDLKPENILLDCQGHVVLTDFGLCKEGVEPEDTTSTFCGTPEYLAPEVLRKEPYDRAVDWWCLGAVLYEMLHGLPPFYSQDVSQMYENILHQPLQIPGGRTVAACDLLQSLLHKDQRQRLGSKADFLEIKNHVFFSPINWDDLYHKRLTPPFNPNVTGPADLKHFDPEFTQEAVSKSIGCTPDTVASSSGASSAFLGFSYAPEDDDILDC

| SMILES | observed | action | technique | tested at | measurement | result |
| --- | --- | --- | --- | --- | --- | --- |
| CCc1ccccc1C(=O)Nc1n[nH]c2c(C)c(F)c(C3C(C#N)=C(C)N(C)C(C)=C3C#N)cc12 | cell-free assay |  | competition with immobilised ligand | 1 µM | remaining binding | 100% |
| Cc1sc(C(=O)NC2COC2)cc1-n1cc(NC(=O)Nc2c(F)cccc2Cl)cn1 | enzyme activity | inhibitor |  | 10 µM | remaining activity | 97.2% |
| Cc1nccc(COC(=O)N2C[C@@H]3[C@@H](CNC(=O)c4ccc5[nH]nnc5c4)[C@@H]3C2)n1 | cell-free assay |  | competition with immobilised ligand | 1 µM | remaining binding | 100% |
| Cc1ccc(C(=O)Nc2ccc(CN3CCN(C)CC3)c(C(F)(F)F)c2)cc1C#Cc1cnc2cccnn12 | enzyme activity | inhibitor |  | 23.5 nM | remaining activity | 76% |
| CC(=O)c1c(NS(C)(=O)=O)c2cc(-c3ccc(Cl)cc3)c(-c3ccc(Cl)cc3Cl)nc2n(C)c1=O | cell-free assay |  | competition with immobilised ligand | 1 µM | remaining binding | 92% |
| CCN(CC)CCNC(=O)c1c(C)[nH]c(/C=C2\C(=O)Nc3ccc(F)cc32)c1C | enzyme activity | inhibitor |  | 10 µM | inhibition | 48% |
| CN([C@@H]1CCc2c(CC(=O)O)c3cc(S(C)(=O)=O)ccc3n2C1)S(=O)(=O)c1ccc(F)cc1 | cell-free assay |  | competition with immobilised ligand | 1 µM | remaining binding | 100% |
| CNc1cccc2cc(C(=O)Nc3ccc(C(=O)O)cc3)c(=O)[nH]c12 | enzyme activity | inhibitor |  | 10 µM | inhibition | -1.2% |
| N#CCCc1ccc2c(c1)-c1[nH]c3ccc([N+](=O)[O-])cc3c1CC(=O)N2 | cell-free assay |  |  | 0.5 µM | remaining signal | 114% |
| CC(C)(C)c1nc2c(s1)c1nc(N)ncc1c1ccc(NS(=O)(=O)c3c(F)cccc3F)c(F)c12 | enzyme activity | inhibitor | radiometric | 1 µM | remaining activity | 91% |
| Nc1ncnc2occ(-c3ccc(NC(=O)Nc4cc(C(F)(F)F)ccc4F)cc3)c12 | cell-free assay | inhibitor |  | 20 µM | remaining signal | 13% |
| CC(C)(O)[C@H]1CC[C@H](Nc2ccc3ncc(-c4cccc(C(F)(F)F)c4)n3n2)CC1 | enzyme activity | inhibitor |  | 1 µM | remaining activity | 96.1% |
| Cc1cc(NC(=O)c2cccc3cc(-c4cccc5[nH]nc(N)c45)ccc23)ccc1F | enzyme activity | inhibitor |  | 0.1 µM | activity vs control | 76% |
| COc1cc2ncnc(Nc3ccc(Oc4ccccc4)c(C)c3C)c2cc1OC | enzyme activity | inhibitor |  | 1 µM | inhibition | 0% |
| CO[C@H]1CC[C@H](CNc2ccc(S(=O)(=O)NC(=O)c3ccc(N4CCN(CC5=C(c6ccc(Cl)cc6)CC(C)(C)CC5)CC4)cc3Oc3cnc4[nH]ccc4c3)cc2[N+](=O)[O-])CC1 | cell-free assay |  | competition with immobilised ligand | 1 µM | remaining binding | 91% |
| Cc1ccc(Nc2nccc(N(C)c3ccc4c(C)n(C)nc4c3)n2)cc1S(N)(=O)=O | enzyme activity | inhibitor |  | 10 µM | inhibition | 10% |
| O=C(NS(=O)(=O)c1ccc(NCC2CCOCC2)c([N+](=O)[O-])c1)c1ccc(N2CCN(Cc3ccc(C(F)(F)F)cc3-c3ccc(Cl)cc3)CC2)cc1Oc1cnc2[nH]ccc2c1 | cell-free assay |  | competition with immobilised ligand | 1 µM | remaining binding | 100% |
| CNC(=O)c1cc(Oc2ccc(NC(=O)Nc3ccc(Cl)c(C(F)(F)F)c3)cc2)ccn1 | enzyme activity | inhibitor |  | 0.3 µM | inhibition | 3% |
| O=C(Nc1cnn(-c2csc(C(=O)NC3COC3)c2)c1)Nc1c(F)cccc1Cl | enzyme activity | inhibitor |  | 5 µM | remaining activity | 88.6% |
| CCCOc1ccc(OC)c(F)c1C(=O)c1ccc(C(=O)N[C@@H]2CNC[C@H]2NC(=O)c2ccc3[nH]ncc3c2)cc1 | enzyme activity | inhibitor |  | 50 nM | remaining activity | 72% |
| Cn1cnc(Br)c1C1=CN(c2ncnc3[nH]cnc23)CCS1 | enzyme activity | inhibitor | radiometric | 50 nM | inhibition | 20.8% |
| Nc1cnc(N2CCc3cc(S(=O)(=O)Nc4c(F)cc(Cl)cc4F)cc(N4CCCC4=O)c32)nc1 | cell-free assay |  | competition with immobilised ligand | 1 µM | remaining binding | 76% |
| CCCS(=O)(=O)Nc1ccc(F)c(C(=O)c2c[nH]c3ncc(-c4ccc(Cl)cc4)cc23)c1F | enzyme activity | inhibitor |  | 1 µM | inhibition | < 10% |
